Assay results as given in ChEMBL document CHEMBL2321662, “Azepines and piperidines with dual norepinephrine dopamine uptake inhibition and antidepressant activity” (ACS Med Chem Lett, 2013).
Activity calls are given as the source filed them. No cut-off for these calls is given here.

How the values were obtained:
[1] = biological target: Sodium-dependent serotonin transporter (Homo sapiens, UniProt P31645); assay: Inhibition of human recombinant SERT expressed in HEK cells; assay type: cell-based, HEK293
Outline: (§1)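 HEK cells overexpressing human recombinant transporter; uptake inhibition read as block of a fluorescent substrate with a neurotransmitter uptake kit. Values averaged from at least n = 3, up to 2-fold variability.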

[2] = biological target: Sodium-dependent dopamine transporter (Homo sapiens, UniProt Q01959); assay: Inhibition of human recombinant DAT expressed in HEK cells; assay type: cell-based, HEK293
[3] = biological target: Sodium-dependent noradrenaline transporter (Homo sapiens, UniProt P23975); assay: Inhibition of human recombinant NET expressed in HEK cells; assay type: cell-based, HEK293; outline: as §1
Cytochrome P450 2D6 = Cytochrome P450 2D6 (Homo sapiens, UniProt P10635); assay: Inhibition of CYP2D6 (unknown origin); assay type: ADME
[4] = Intrinsic clearance in human liver microsomes; assay type: ADME, Microsome; conditions: read-out: CLH
Outline: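 Human liver microsomes; intrinsic clearance reported in μL/min/mg.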

[5] = Ratio of drug level in whole brain to plasma in Long Evans rat; assay type: ADME, cell-free; conditions: whole brain and plasma, read-out: BPR
Rattus norvegicus [6] = assay: In vivo DAT occupancy in sc dosed Long Evans rat striatum using [3H]-PE2I administered 30 mins before [3H]-PE2I 35428 challenge measured after 60 mins; assay type: functional
Outline: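 Test compound given sc to rats; 30 min later [3H]PE2I given sc as DAT radioligand, quantified in striatum. […] Mean reported, 95% CI typically ± half the mean.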

Plasma = assay: Fraction unbound in Long Evans rat plasma; assay type: ADME, cell-free
Rattus norvegicus [7] = assay: Antidepressant activity in Sprague-Dawley rat assessed as reduction of immobility time at 0.3 mg/kg, sc measured for 5 mins by forced swimming test; assay type: functional, organism-based; set-up: dose 0.3 mg/kg
Outline: (§2)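 Sprague–Dawley rats dosed sc, then scored for immobility time in the forced-swim test. The positive control was desipramine at 15 mg/kg ip. Data are group means ± SEM, compared with vehicle by one-way ANOVA.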

Rattus norvegicus [8] = assay: Antidepressant activity in Sprague-Dawley rat assessed as reduction of immobility time at 1 to 30 mg/kg, sc measured for 5 mins by forced swimming test; assay type: functional, organism-based; outline: as §2
Rattus norvegicus [9] = assay: Antidepressant activity in sc dosed Sprague-Dawley rat assessed as increase of locomotor activity and stereotypic behavior; assay type: functional, organism-based
Outline: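 Rats were dosed sc. Spontaneous locomotion was scored over the last 15 min of the session: distance traveled from beam breaks, and stereotypy from repeated breaks of the same beam. Data are group means ± SEM, compared with vehicle by one-way ANOVA.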

Rattus norvegicus [10] = assay: In vivo NET occupancy in sc dosed Long Evans rat thalamus [3H]-MeNER administered 30 mins before [3H]-MeNER challenge measured after 90 mins; assay type: functional
Outline: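 Rats received test compound, then 30 min later sc [3H]MeNER as the NET radioligand, counted in thalamus. […] Mean reported; 95% CI typically ± half the mean.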

[11] = biological target: Voltage-gated inwardly rectifying potassium channel KCNH2 (Homo sapiens, UniProt Q12809); assay: Inhibition of human ERG expressed in CHO-K1 cells by electrophysiological assay; assay type: cell-based
Rattus norvegicus [12] = assay: Antidepressant activity in Sprague-Dawley rat assessed as reduction of immobility time at 1 mg/kg, sc measured for 5 mins by forced swimming test; assay type: functional, organism-based; set-up: dose 1 mg/kg
Outline: (§3)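 Rats (Sprague–Dawley) given test compound sc, then scored in forced-swim test for immobility time. Vehicle group comparison; desipramine control dosed 15 mg/kg ip. Data as group means ± SEM; significance vs vehicle by one-way ANOVA.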

Rattus norvegicus [13] = assay: In vivo DAT occupancy in sc dosed Long Evans rat striatum assessed as unbound plasma levels equaling 50% occupancy using [3H]WIN 35428 administered 30 mins before [3H]WIN 35428 challenge measured after 60 mins; assay type: functional, organism-based
[14] = Metabolic stability of the compound assessed as GSH adduct formation; assay type: ADME
Rattus norvegicus [15] = assay: Antidepressant activity in Sprague-Dawley rat assessed as reduction of immobility time at 3 to 10 mg/kg, sc measured for 5 mins by forced swimming test; assay type: functional, organism-based; outline: as §3
Rattus norvegicus [16] = assay: In vivo NET occupancy in sc dosed Long Evans rat thalamus assessed as unbound plasma levels equaling 50% occupancy using [3H]-MeNER administered 30 mins before [3H]-MeNER challenge measured after 90 mins; assay type: functional, organism-based
Rattus norvegicus [17] = assay: Antidepressant activity in Sprague-Dawley rat assessed as reduction of immobility time at 0.7 mg/kg, sc measured for 5 mins by forced swimming test; assay type: functional, organism-based; set-up: dose 0.7 mg/kg; outline: as §2
Rattus norvegicus [18] = assay: Antidepressant activity in Sprague-Dawley rat assessed as reduction of immobility time at 2.4 to 7.3 mg/kg, sc measured for 5 mins by forced swimming test; assay type: functional, organism-based; outline: as §2
Rattus norvegicus [19] = assay: In vivo DAT occupancy in sc dosed Long Evans rat striatum using [3H]PE2I administered 30 mins before [3H]PE2I challenge measured after 60 mins
Rattus norvegicus [20] = species on record: Rattus norvegicus; assay: animal or person; assay type: functional, organism-based; conditions: Long Evans, Striatum

Sequence of Sodium-dependent noradrenaline transporter (P23975 whole entry): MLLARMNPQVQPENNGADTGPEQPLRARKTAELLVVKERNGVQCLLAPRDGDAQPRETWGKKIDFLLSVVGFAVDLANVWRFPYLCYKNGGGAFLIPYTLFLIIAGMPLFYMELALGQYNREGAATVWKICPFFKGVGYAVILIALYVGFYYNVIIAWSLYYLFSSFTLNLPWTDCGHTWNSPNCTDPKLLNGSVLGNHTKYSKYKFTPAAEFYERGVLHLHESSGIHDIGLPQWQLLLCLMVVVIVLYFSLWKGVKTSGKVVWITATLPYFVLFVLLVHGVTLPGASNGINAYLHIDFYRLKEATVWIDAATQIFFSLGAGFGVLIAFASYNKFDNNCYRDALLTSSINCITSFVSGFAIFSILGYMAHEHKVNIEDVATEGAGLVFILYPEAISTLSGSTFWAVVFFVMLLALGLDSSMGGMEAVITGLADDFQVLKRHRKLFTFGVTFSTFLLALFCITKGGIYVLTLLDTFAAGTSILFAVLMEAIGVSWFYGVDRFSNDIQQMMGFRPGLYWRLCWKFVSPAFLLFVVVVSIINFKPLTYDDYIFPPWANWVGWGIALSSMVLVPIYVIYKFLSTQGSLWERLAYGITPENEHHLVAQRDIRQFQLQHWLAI
Sequence of Sodium-dependent serotonin transporter (P31645 whole entry): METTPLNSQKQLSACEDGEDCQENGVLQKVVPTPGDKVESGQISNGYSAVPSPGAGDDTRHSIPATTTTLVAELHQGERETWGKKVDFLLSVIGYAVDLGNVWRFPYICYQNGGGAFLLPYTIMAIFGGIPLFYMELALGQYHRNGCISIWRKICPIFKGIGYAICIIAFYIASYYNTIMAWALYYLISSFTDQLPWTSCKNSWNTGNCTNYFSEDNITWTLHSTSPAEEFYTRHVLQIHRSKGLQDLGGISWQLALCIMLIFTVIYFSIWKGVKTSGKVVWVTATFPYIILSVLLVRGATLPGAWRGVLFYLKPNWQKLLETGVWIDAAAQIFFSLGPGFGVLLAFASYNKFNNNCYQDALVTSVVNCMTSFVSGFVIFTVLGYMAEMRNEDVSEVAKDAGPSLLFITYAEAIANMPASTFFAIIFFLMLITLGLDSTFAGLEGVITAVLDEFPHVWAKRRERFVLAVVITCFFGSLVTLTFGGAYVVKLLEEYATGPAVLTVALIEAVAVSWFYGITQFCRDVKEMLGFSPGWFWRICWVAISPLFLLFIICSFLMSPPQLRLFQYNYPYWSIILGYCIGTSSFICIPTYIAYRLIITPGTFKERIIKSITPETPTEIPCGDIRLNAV
Sequence of Cytochrome P450 2D6 (P10635 whole entry): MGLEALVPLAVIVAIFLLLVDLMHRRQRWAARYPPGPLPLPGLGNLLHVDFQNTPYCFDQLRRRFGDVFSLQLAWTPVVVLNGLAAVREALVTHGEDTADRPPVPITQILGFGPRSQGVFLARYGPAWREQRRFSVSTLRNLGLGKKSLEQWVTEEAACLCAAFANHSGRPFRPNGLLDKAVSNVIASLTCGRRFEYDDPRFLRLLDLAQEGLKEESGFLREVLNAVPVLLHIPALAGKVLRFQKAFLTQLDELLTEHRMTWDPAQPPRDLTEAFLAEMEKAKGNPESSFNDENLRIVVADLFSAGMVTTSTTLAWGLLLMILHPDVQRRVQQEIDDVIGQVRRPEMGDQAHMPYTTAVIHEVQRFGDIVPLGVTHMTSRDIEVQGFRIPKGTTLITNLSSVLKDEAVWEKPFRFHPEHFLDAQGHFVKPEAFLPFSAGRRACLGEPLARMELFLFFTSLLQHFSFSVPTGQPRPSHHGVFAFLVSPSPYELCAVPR
Sequence of Voltage-gated inwardly rectifying potassium channel KCNH2 (Q12809 whole entry): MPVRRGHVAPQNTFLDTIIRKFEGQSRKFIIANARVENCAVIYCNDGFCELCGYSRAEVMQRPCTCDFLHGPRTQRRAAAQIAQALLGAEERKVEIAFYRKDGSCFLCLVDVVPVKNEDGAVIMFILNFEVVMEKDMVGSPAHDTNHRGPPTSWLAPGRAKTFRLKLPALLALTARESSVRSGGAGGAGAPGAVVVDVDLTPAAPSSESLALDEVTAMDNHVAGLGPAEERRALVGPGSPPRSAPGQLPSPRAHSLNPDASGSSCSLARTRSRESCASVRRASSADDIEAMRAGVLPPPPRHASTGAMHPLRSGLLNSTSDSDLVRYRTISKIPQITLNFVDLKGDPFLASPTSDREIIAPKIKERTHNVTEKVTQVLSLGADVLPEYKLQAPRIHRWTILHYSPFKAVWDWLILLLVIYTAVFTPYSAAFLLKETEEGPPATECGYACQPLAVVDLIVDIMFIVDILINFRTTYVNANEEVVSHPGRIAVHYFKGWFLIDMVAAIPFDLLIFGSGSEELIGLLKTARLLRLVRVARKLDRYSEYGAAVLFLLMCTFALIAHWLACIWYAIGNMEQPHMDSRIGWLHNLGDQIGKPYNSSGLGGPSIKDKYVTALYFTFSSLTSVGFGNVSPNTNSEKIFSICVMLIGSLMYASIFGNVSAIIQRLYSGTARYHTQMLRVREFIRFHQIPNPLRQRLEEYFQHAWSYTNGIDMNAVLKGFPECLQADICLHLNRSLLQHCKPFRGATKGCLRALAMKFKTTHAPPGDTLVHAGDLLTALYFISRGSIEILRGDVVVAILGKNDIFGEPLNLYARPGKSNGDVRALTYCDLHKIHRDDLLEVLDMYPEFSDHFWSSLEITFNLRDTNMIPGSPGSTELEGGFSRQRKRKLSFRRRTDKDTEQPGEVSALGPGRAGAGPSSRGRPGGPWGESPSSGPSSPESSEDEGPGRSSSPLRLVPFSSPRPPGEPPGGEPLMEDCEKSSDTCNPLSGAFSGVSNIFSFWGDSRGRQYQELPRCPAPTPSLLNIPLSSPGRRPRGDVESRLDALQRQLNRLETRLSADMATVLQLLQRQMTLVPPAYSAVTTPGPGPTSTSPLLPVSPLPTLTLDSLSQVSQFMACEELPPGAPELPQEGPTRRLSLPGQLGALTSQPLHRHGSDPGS
Sequence of Sodium-dependent dopamine transporter (Q01959 whole entry): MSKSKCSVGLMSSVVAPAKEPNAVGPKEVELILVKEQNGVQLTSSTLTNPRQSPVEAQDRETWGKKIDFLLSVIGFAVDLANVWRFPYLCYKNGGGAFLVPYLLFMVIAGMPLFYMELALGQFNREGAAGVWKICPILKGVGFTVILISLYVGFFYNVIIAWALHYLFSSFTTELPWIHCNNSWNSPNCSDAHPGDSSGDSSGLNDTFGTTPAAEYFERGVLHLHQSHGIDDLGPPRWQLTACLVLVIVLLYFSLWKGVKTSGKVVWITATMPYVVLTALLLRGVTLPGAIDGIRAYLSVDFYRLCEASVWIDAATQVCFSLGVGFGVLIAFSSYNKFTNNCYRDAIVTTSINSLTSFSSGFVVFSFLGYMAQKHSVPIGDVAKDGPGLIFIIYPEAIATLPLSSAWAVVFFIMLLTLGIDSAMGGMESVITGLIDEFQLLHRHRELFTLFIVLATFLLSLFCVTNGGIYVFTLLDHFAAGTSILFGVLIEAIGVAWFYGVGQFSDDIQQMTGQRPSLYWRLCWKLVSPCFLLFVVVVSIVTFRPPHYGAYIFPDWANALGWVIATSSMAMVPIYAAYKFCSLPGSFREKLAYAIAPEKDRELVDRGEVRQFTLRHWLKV

| Structure (SMILES) | Ki [1] [nM] | Ki [2] [nM] | Ki [3] [nM] | IC50 (Cytochrome P450 2D6) [nM] | microsomal CLint [4] [µL/min/mg] | IC50 [11] [nM] | further results |
| --- | --- | --- | --- | --- | --- | --- | --- |
| C1=CCC(c2ccc3ccccc3c2)CNC1 (stereo unspecified) | 63 | 10 | 25 | 6600 | 94 |  |  |
| Clc1ccc(C2CC=CCNC2)cc1Cl (racemic) | 220 | 6 | 66 | 5100 | 30 |  |  |
| CN1Cc2c(N)cccc2C(c2ccccc2)C1 (racemic) [NOMIFENSINE] |  |  |  | > 20000 | 37 | > 27000 | Kp [5]: 10.1; ED50 (Rattus norvegicus [6]): 0.7 mg/kg; Cp(f) (Plasma): 60.5%; Activity (Rattus norvegicus [7]): inactive; Activity (Rattus norvegicus [8]): Active; Activity (Rattus norvegicus [9]): Dose-dependent effect; ED50 (Rattus norvegicus [10]): 0.05 mg/kg |
| CN1CC=CC[C@@H](c2ccc(Cl)c(Cl)c2)C1 | 130 | 13 | 54 |  | 86 |  |  |
| Clc1ccc([C@H]2CC=CCNC2)cc1Cl | 220 | 6 | 17 | 3900 | 33 |  | Activity (Rattus norvegicus [12]): inactive; Kp [5]: 4.8; ED50 (Rattus norvegicus [6]): 0.8 mg/kg; Cp(f) (Plasma): 7.7%; EC50 (Rattus norvegicus [13]): 220 nM; Stability [14]: Stable; Activity (Rattus norvegicus [15]): Active; Activity (Rattus norvegicus [9]): Dose-dependent effect; EC50 (Rattus norvegicus [16]): 46 nM; ED50 (Rattus norvegicus [10]): 0.5 mg/kg |
| CN1CCCCC(c2ccc(Cl)c(Cl)c2)C1 (racemic) | 260 | 8 | 74 |  |  | 10000 |  |
| Cc1ccc(C2CC=CCNC2)cc1Cl (stereo unspecified) | 600 | 49 | 83 | 5600 | 100 | > 27000 |  |
| Clc1cccc(C2CC=CCNC2)c1 (stereo unspecified) |  | 240 | 430 |  |  | > 33000 |  |
| OCCN1CC=CC[C@H](c2ccc(Cl)c(Cl)c2)C1 | 150 | 37 | 12 | > 20000 | 52 | 10000 |  |
| CN1CC=CCC(c2cc3ccccc3o2)C1 (stereo unspecified) | 800 | 60 | 120 | 6700 | 97 | 15000 |  |
| OCC[C@]1(c2ccc(Cl)c(Cl)c2)CCCNC1 | 42 | 9.3 | 3.3 | > 20000 | < 4 | > 33000 |  |
| C1=CCC(c2cc3ccccc3o2)CNC1 (stereo unspecified) | 240 | 23 | 46 | 7800 | 83 | 19000 |  |
| Clc1ccc(C2CCCCNC2)cc1Cl (racemic) | 140 | 11 | 130 | 2300 | 35 | 6100 |  |
| Clc1ccc(C2CC=CCNC2)cc1 (stereo unspecified) |  | 25 | 250 |  |  | > 31000 |  |
| Fc1ccc(C2CC=CCNC2)cc1Cl (stereo unspecified) | 1500 | 68 | 130 | 6400 | 15 |  |  |
| Clc1ccc([C@@H]2CC=CCNC2)cc1Cl | 420 | 8 | 24 | 3100 | 50 |  |  |
| CN1CC=CC[C@H](c2ccc(Cl)c(Cl)c2)C1 | 83 | 3 | 12 |  | 51 |  |  |
| Cc1cc(C2CC=CCNC2)ccc1Cl (stereo unspecified) |  | 24 | 170 |  |  | 26000 |  |
| OCC[C@]1(c2cc3ccccc3o2)CCCNC1 | 230 | 6 | 4 | > 20000 | 22 |  | Activity (Rattus norvegicus [17]): inactive; Kp [5]: 5.8; Activity (Rattus norvegicus [18]): Active; Cp(f) (Plasma): 75%; Stability [14]: Stable; Activity (Rattus norvegicus [9]): inactive; EC50 (Rattus norvegicus [16]): 5.6 nM; ED50 (Rattus norvegicus [10]): 0.17 mg/kg; ED50 (Rattus norvegicus [19]): 0.8 mg/kg; EC50 (Rattus norvegicus [20]): 33 nM |
| COCCN1CC=CC[C@H](c2ccc(Cl)c(Cl)c2)C1 | 540 | 9 | 15 | 3900 | 150 | 5300 |  |
| OCC[C@@]1(c2cc3ccccc3o2)CCCNC1 |  | 400 | 430 |  |  |  |  |
| CN1CC=CCC(c2ccc(Cl)c(Cl)c2)C1 (racemic) | 100 | 5 | 57 |  | 57 |  |  |
| Cc1cc(C2CC=CCN(C)C2)ccc1Cl (stereo unspecified) | 270 | 23 | 130 | 18000 | 85 | 26000 |  |
| OCC[C@@]1(c2ccc(Cl)c(Cl)c2)CCCNC1 | 250 | 140 | 250 | > 20000 | < 4 | > 33000 |  |
